Source: PubChem BioAssay (Sanford-Burnham Center for Chemical Genomics)
Shown are actives, neighbours in structure and some others; about 0.77% of the full set was active somewhere.
hIAP block: human IAP inhibitors, primary screen, biochemical, luminescence, uHTS | Intestinal-type alkaline phosphatase (Homo sapiens), P09923 | purified IAP, CDP-Star luminescence, 30 min | inhibition, % at 10 µM | 330,000 compounds, 0.12% hits;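 active = inhibition reaching a set limit with compound at 10 µM in the primary screen, cut at about 35% in these data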;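 also: plate controls were DMSO wells with enzyme for no effect and no-enzyme buffer wells for full effect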
mIAP act: activators of mouse IAP, primary screen, biochemical, luminescence, uHTS. intestinal alkaline phosphatase [Mus musculus]. muIAP, CDP-Star luminescence, 30 min; active compounds read high; 1 = vehicle-only enzyme signal, 0 = enzyme-free wells. activation factor at 10 µM. 330,000 compounds, 0.24% hits;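 active = activation factor of at least 2 at 20 µM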
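also added = chemiluminescent substrate CDP-Star | test system = mouse IAP enzyme | signal = chemiluminescence readout | compound = DMSO-dissolved test compounds | incubation = 30 min at room temperature | benchmarks = DMSO wells, no-enzyme wells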
bIAP activator: bovine intestinal alkaline phosphatase activators, primary screen, biochemical, bovine IAP, CDP-star luminescence. alkaline phosphatase, intestinal [Bos taurus]. purified bovine IAP, 30 min; active compounds read high; fold of DMSO-control signal, blank-subtracted. activation factor at 20 µM. 200,000 compounds, 0.17% hits. AID 1016, 2008;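 active = activation factor of 2 or more at 20 µM, a signal rise over negative controls twice the positive control's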
bIAP inhibitor: bovine intestinal alkaline phosphatase inhibitors, primary screen, selectivity assay for TNAP inhibitor project, biochemical, bovine IAP, CDP-star luminescence; 190,000 tested, under 10 active; purified bovine IAP, 30 min; alkaline phosphatase, intestinal [Bos taurus]; AID 1019, 2008; inhibition, % at 20 µM;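 active = over 50% inhibition of intestinal alkaline phosphatase at 20 µM in the single-dose screen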
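System: Purified bovine intestinal alkaline phosphatase (IAP) enzyme | Input: IAP diluted 1/65,000,000 in the well | Also added: CDP-star chemiluminescent phosphatase substrate, 30 µM final | Dosing: 20 µM single dose | Times: Enzyme reaction for 30 min at room temperature | Detection: Luminescence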
mIAP inh: inhibitors of mouse IAP, primary screen, biochemical, luminescence, uHTS; purified mouse IAP, CDP-Star luminescence, 30 min; inhibition, % at 10 µM; 330,000 compounds, 0.2% hits; AID 2806, 2010;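 active = inhibition of at least 40% at 10 µM in the primary screen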;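 also: plate controls were DMSO with enzyme for no effect and no enzyme wells for full effect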
hIAP activ: human IAP activators, primary screen, biochemical, luminescence, uHTS; Intestinal-type alkaline phosphatase (Homo sapiens), P09923; purified human IAP, CDP-Star luminescence, 30 min; active compounds read high; 1 = vehicle-only enzyme, 0 = enzyme-free background; activation factor at 10 µM; 330,000 compounds, 0.16% hits; AID 2524, 2010;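 active = activation factor of the enzyme at least 2-fold when tested at 20 µM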
mIAP inh conf: inhibitors of mouse IAP, confirmation, biochemical, luminescence, single concentration; purified mouse IAP, CDP-Star luminescence, 30 min; shares compounds with mIAP inh; 11,000 compounds, 4.7% hits; inhibition, % at 10 µM; AID 434971, 2010;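 active = inhibition of at least 40% at 10 µM in either of the two replicates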;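 also: plate controls were DMSO wells with enzyme for no effect and buffer wells lacking enzyme for full effect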
* marks the source's active call; other numbers are inactive results; . = not tested or not shown.

SMILES | hIAP block | mIAP act | bIAP activator | bIAP inhibitor | mIAP inh | hIAP activ | mIAP inh conf
Cc1ccc(-c2nc(N3CCOCC3)s[n+]2-c2ccccc2)cc1 | . | . | 0.9 | 8 | . | . | .
COc1ccc(CNCCc2ccc3c(c2)OCO3)cc1Br | -7 | 1 | . | . | -1 | 1.1 | .
CCC1(OC(=O)c2ccccc2)CC(C)N(C)CC1C (configuration not stated) | 3 | 1 | . | . | 0 | 0.97 | .
Cc1ccc(C(O)(C(=O)NNC(=O)CN2CCN(C)CC2)c2ccc(C)cc2)cc1 | -2 | 1.1 | 0.9 | 10 | -13 | 1 | .
CCCCCn1c(=O)c(C(=O)Nc2ncccc2C)c(O)c2ccccc21 | 2 | 0.91 | . | . | 9 | 0.98 | .
NS(=O)(=O)c1ccc(-c2ccc(C=C3C(=O)NC(=S)NC3=O)o2)cc1 | 7 | 0.22 | . | . | 78* | 0.93 | 72*
NC(Cc1cc(O)c(O)cc1O)C(=O)O (configuration not stated) | -17 | 0.17 | . | . | 84* | 1.2 | 88*
O=C1NC(=O)N(c2ccccc2)C(=O)/C1=C\c1ccc([N+](=O)[O-])o1 | -16 | 0.53 | . | . | 47* | 1.2 | 59*
COc1cccc(N2C(=O)NC(=O)/C(=C/c3ccc([N+](=O)[O-])s3)C2=O)c1 | 7 | 0.52 | . | . | 48* | 0.93 | 51*
CN1C(=O)NC(=O)/C(=C\c2ccc([N+](=O)[O-])o2)C1=O | 11 | 0.56 | 1 | 2 | 44* | 0.89 | 56*
CN1C(=O)NC(=O)/C(=C/c2ccc([N+](=O)[O-])o2)C1=O | 12 | 0.58 | . | . | 42* | 0.88 | 42*
O=C1NC(=S)NC(=O)C1C/C=C/c1ccccc1 | 5 | 0.58 | 1 | -5 | 42* | 0.95 | .
O=C1NC(=O)N(Cc2ccccc2)C(=O)/C1=C\c1ccco1 | 9 | 0.93 | 1.1 | -14 | 7 | 0.91 | .
COC(=O)C1=C(c2cccc(OCc3ccccc3)c2)C[C@@H]2CC[C@H]1N2C(=O)NCc1ccc2[nH]ccc2c1 | -2 | 1.3 | . | . | -30 | 1 | .
N[C@@H](CCl)C(=O)O | -28 | 1.1 | . | . | -5 | 1.3 | .
CC(C)NP(=O)(NC(C)C)OP(=O)(NC(C)C)NC(C)C | -23 | 1 | . | . | -3 | 1.2 | .
